Data taken from ChEMBL document CHEMBL1122735, “Synthesis and activity of novel nitropyrazines for use as hypoxic cell radiosensitizers” (J Med Chem, 1984).

Experiments:
[1] = Compound was evaluated for the chronic aerobic cytotoxicity in chinese hamster lung fibroblast like cells after 7 days exposure in air at 37 degree Centigrade; type: cell-based, Cricetulus griseus; conditions: 168 h
In short: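 V79 379A Chinese hamster lung fibroblast-like cells kept in Eagle's MEM with fcs. Cells plated in Petri dishes and held with a range of sensitizer concentrations for 7 days at 37 °C in air plus 5% CO2, then colonies scored. The concentration reducing colony number to 50% was estimated.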

[2] = Compound was evaluated for the acute cytotoxicity chinese hamster lung fibroblast like cells after 2 hr exposure in nitrogen at 22 degree Centigrade; type: cell-based, Cricetulus griseus
In short: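 V79 379A Chinese hamster lung fibroblast-like cells, taken from log-phase suspension culture, allowed to attach to glass dishes in Eagle's MEM + 10% fcs at 37 °C for 2-3 h. Exposed to a range of sensitizer concentrations for 2 h at room temperature (22 °C) under N2 + 5% CO2. Sensitizer then replaced with fresh medium, followed by 7 days at 37 °C in air + 5% CO2 and colony scoring. Value is the concentration giving 75% colony-forming survival.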

[3] = Partition coefficient which was measured in octanol-buffer system at pH 7, 22 degree Centigrade; type: physicochemical; conditions: octanol/water
In short: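 Partition coefficient taken as C(octanol)/C(pH 7 buffer) at 22 °C.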

[4] = Sensitizer enhancement ratio was reported at 10E-3 mol/dmE-3 concentration.
In short: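 Asynchronous log-phase V79 379A cells, attached to glass dishes, irradiated at room temperature with 250 kVp X-rays (0.5 mm Cu + 0.8 mm Al filter, 3.26 gray min-1) in the presence of sensitizer, triplicate dishes per point; colonies scored. ER = dose for 10^-2 survival without sensitizer divided by dose with sensitizer, or ratio of final linear survival-curve slopes.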

SMILES	Cytotoxicity [1] [µM]	Acute toxicity [2] [mM]	Partition coefficient [3]	Ratio [4]
CC(=O)Nc1nc(N2CCN(C)CC2)c(Cl)nc1[N+](=O)[O-]	25	0.16	3.18	1.5
Nc1nc(NCCO)c(Cl)nc1[N+](=O)[O-]	260	> 3	1.32	1.22
O=[N+]([O-])c1cnc(NC(CO)C(O)CO)cn1 (stereo not given)	650	> 5	0.13	1.1
COC(=O)c1nc(NCC(O)CO)cnc1[N+](=O)[O-] (stereo not given)	> 500	> 5	0.79	1.3
COCC(O)Cn1ccnc1[N+](=O)[O-] (stereo not given) [MISONIDAZOLE]	1300	30	0.48	–
Nc1nc(NCC(O)CO)c(Cl)nc1[N+](=O)[O-] (stereo not given)	580	> 4	0.6	1.25
CC(=O)Nc1nc(NC(CO)C(O)CO)c(Cl)nc1[N+](=O)[O-] (stereo not given)	400	> 3.3	0.22	1.35
CC(=O)Nc1nc(NCC(O)CO)c(Cl)nc1[N+](=O)[O-] (stereo not given)	96	4	1.01	1.3
O=[N+]([O-])c1nccnc1NCC(O)CO (stereo not given)	27	0.7	0.32	1.71
